Assay results from ChEMBL document CHEMBL1781951, “Theonellasterols and conicasterols from Theonella swinhoei. Novel marine natural ligands for human nuclear receptors” (J Med Chem, 2011).
Active and inactive are the calls of the source. The rule behind the calls is not given here.

How the values were obtained:
[1] = target: T1, Bile acid receptor (Homo sapiens) (UniProt Q96RI1); test: Antagonist activity at human FXR expressed in HepG2 cells assessed as inhibition of CDCA-induced transactivation at 50 uM after 18 hrs by luciferase reporter gene assay
T1 sequence (whole entry): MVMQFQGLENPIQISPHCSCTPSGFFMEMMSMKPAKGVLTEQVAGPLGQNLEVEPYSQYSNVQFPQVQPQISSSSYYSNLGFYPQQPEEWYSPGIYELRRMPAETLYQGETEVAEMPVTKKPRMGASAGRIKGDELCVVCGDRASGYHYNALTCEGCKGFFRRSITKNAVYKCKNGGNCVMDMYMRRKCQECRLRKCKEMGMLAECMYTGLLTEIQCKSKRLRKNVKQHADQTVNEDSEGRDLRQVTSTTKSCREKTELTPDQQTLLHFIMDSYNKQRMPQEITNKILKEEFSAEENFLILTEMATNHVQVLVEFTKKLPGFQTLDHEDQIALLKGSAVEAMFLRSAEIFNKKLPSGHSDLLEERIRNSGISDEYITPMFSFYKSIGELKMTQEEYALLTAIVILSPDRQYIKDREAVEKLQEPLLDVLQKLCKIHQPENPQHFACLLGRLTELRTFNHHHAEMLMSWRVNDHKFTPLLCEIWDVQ

[2] = target: T1, Bile acid receptor (Homo sapiens); test: Partial agonist activity at human FXR expressed in human HepG2 cells assessed as induction of transactivation at 10 uM after 18 hrs by luciferase reporter gene assay; type: functional, cell-based
Summary of the method: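 HepG2 cells (5 × 10^5 cells/well) were transiently transfected using Fugene HD with pSG5-FXR, pSG5-RXR, pCMV-β-gal and a p(hsp27)-TK-LUC reporter carrying the hsp27 IR1 FXR response element. At 48 h post-transfection, cells were stimulated 18 h with test agent at 10 μM; 10 μM CDCA served as reference. Luciferase was normalized to β-gal; P < 0.05 vs untreated, n = 4.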

[3] = target: T1, Bile acid receptor (Homo sapiens); test: Agonist activity at human FXR expressed in human HepG2 cells assessed as induction of OSTalpha mRNA expression at 50 uM by quantitative RT-PCR analysis; type: functional, cell-based
Summary of the method: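 HepG2 cells were primed with 10 μM CDCA alone or with 50 μM test agent. cDNA (50 ng template) was amplified by SYBR Green qPCR with 0.2 μM of each primer over 40 cycles (95/55/72 °C) in triplicate. Expression was normalized to GAPDH and reported as 2^ΔΔCT relative to untreated cells.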

inhibition [1]	Activity [2]	Activity [3]	SMILES
Active	inactive	–	C=C1[C@@H](O)CC[C@@]2(C)[C@H]1CCC1=C3[C@H](O)C[C@H]([C@H](C)CC[C@H](CC)C(C)C)[C@@]3(C)CC[C@@]12O
inactive	inactive	–	C=C1[C@@H](O)CC[C@@]2(C)[C@H]1CCC1=C3[C@H](O)C[C@H]([C@H](C)CC[C@H](CC)C(C)C)[C@@]3(C)CC[C@@]12OC
Active	inactive	–	C=C1[C@@H](O)CC[C@@]2(C)[C@H]1C[C@@H](O)C1=C3[C@H](O)C[C@H]([C@H](C)CC[C@H](CC)C(C)C)[C@@]3(C)CC[C@@H]12
Active	inactive	–	C=C1[C@@H](O)CC[C@]2(C)C3=CC[C@@]4(C)C(=CC[C@@H]4[C@H](C)CC[C@H](CC)C(C)C)C3=CC[C@@H]12
Active	inactive	–	C=C1[C@@H](O)CC[C@]2(C)C3=CC[C@@]4(C)C(=CC[C@@H]4[C@H](C)CC[C@@H](C)C(C)C)C3=CC[C@@H]12
Active	inactive	–	C=C1[C@@H](O)CC[C@@]2(C)[C@H]1CCC1=C3[C@H](O)C[C@H]([C@H](C)CC[C@@H](C)C(C)C)[C@@]3(C)CC[C@@]12O
Active	Active	Active	C=C1[C@@H](O)CC[C@]2(C)C3=C(CC[C@@H]12)[C@]1(O)[C@@H](O)C[C@H]([C@H](C)CC[C@H](CC)C(C)C)[C@@]1(C)C[C@@H]3O
Active	inactive	–	C=C1[C@@H](O)CC[C@]2(C)C3=C(CC[C@@H]12)[C@@H]1C(=O)C[C@H]([C@H](C)CC[C@H](CC)C(C)C)[C@@]1(C)CC3
inactive	inactive	–	C=C1[C@@H](O)CC[C@]2(C)C3=C(CC[C@@H]12)[C@]1(O)[C@@H](O)C[C@H]([C@H](C)CC[C@H](CC)C(C)C)[C@@]1(C)C[C@H]3O
